Source: article PMC4532310 (Nature, 2015)
Entries after “also recorded” stand apart in the source; their conditions may differ. Bridges are numbered along the chain shown (N, C = ends). Where no end group is shown, it is not given here.

T1: ER (ERECTA) ectodomain, ERΔK-GFP (Arabidopsis thaliana, UniProt Q42371)
T1 sequence (Q42371 25-580 limits assumed): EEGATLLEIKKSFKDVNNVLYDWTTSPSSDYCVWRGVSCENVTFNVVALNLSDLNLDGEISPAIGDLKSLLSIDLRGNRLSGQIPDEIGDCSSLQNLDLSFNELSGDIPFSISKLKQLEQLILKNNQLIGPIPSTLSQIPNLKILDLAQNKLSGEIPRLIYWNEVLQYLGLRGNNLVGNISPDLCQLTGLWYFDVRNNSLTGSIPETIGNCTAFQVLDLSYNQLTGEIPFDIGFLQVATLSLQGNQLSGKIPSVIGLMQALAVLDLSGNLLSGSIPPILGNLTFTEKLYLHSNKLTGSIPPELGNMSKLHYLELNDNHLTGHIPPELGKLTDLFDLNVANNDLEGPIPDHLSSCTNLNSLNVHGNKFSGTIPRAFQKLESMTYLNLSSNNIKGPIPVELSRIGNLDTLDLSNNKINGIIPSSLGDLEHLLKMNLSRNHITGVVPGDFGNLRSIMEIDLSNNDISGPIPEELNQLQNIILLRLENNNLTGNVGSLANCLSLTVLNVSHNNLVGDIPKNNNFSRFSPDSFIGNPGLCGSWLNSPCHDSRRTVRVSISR

T2: TMM (TOO MANY MOUTHS), TMM-GFP (Arabidopsis thaliana, UniProt Q9SSD1)
T2 sequence (Q9SSD1 24-496): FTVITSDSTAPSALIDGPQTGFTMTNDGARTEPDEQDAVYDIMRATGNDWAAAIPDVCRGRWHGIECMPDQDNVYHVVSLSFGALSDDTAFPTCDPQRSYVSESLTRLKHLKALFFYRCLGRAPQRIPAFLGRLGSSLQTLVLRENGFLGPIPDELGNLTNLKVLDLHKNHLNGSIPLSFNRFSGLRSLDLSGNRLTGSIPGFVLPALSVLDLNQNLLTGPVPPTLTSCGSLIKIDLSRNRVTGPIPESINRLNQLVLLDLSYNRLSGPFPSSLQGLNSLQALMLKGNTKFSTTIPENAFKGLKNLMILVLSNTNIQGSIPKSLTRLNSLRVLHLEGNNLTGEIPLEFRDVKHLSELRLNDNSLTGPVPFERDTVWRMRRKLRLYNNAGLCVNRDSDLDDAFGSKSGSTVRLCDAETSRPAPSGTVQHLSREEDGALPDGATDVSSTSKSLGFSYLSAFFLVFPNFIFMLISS

T3: ER ectodomain (ERΔK-GFP) (Arabidopsis thaliana, UniProt Q42371)
T3 sequence (Q42371 25-580 limits assumed): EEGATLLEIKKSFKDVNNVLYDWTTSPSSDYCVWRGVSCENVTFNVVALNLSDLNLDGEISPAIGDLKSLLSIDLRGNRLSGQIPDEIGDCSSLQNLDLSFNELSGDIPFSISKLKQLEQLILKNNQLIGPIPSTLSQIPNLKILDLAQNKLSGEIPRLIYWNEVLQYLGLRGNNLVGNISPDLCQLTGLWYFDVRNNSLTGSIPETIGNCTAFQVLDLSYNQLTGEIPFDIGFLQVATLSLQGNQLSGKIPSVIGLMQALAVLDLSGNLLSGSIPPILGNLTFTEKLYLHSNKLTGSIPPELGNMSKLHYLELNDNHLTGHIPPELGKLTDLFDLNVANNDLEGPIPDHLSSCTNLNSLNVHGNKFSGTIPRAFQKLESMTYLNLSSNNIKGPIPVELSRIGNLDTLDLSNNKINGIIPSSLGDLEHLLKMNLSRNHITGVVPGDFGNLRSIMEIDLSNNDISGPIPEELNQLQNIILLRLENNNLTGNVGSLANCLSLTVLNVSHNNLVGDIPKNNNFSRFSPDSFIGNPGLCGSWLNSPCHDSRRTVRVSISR


Assays:
[1] = biological target: T1, ER (ERECTA) ectodomain, ERΔK-GFP; experiment: QCM direct binding, ERΔK-GFP-functionalized chip; conditions: frequency change, phosphate buffer, 4°C
Summary of the method: (§1)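 Purified GFP-fused receptors (ERΔK-GFP, TMM-GFP) or control GFP are obtained from N. benthamiana. They are immobilised on gold QCM chips via anti-GFP antibody. Solutions of HPLC-purified, bioassay-verified bioactive peptide are then introduced, and binding is recorded as frequency change. Each run yields 10-20 points (average, SD). Replicate runs: ER n=4 Stomagen, n=2 MEPF2; TMM n=2 Stomagen, n=3 MEPF2; GFP n=3 Stomagen, n=2 MEPF2.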

[2] = system: MPK3 and MPK6; experiment: MAPK phosphorylation assay in Arabidopsis seedlings; assay type: in vivo; conditions: MEPF2 2.5 μM, Arabidopsis wild-type seedlings; anti-phosphoERK immunoblot
Summary of the method: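 Peptide (MEPF2) is applied to wild-type Arabidopsis seedlings and sampled over a time course. Heat-denatured peptide serves as a control. Extracts are immunoblotted with anti-phosphoERK antibody to detect phosphorylated MPK6 and MPK3, and Coomassie-stained total protein is shown. Four and two biological replicates are run for the two blot series.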

[3] = biological target: T2, TMM (TOO MANY MOUTHS), TMM-GFP; experiment: QCM direct binding, TMM-GFP-functionalized chip; conditions: frequency change, phosphate buffer, 4°C
Summary of the method: as §1

[4] = system: GFP; experiment: QCM direct binding, control GFP chip; conditions: frequency change, phosphate buffer, 4°C, Stomagen n=3, MEPF2 n=2
Summary of the method: as §1

[5] = system: Arabidopsis wild-type seedlings, abaxial cotyledon epidermis; assay type: in vivo; conditions: independent batch of Stomagen used in Fig. 3c, five days, n=8 (Peak 1), n=6 (Peak 2)
[6] = biological target: T3, ER ectodomain (ERΔK-GFP); experiment: Ligand competition assay, Stomagen vs MEPF2-MYC-HIS for binding to ER
Summary of the method: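 ER ectodomain–GFP (ERΔK-GFP) is expressed in N. benthamiana, and microsomal fractions are prepared. Fractions are incubated with 1 μM bioactive MEPF2-MYC-HIS plus Stomagen at 0-23.4 μM, then ER is immunoprecipitated. The co-IP'd tagged MEPF2 is immunoblotted first, and the same blot is re-probed with anti-Stomagen antibody. Blots are quantified from four biological replicates (S.E.M.), and IC50 is derived from this immunoblot-based quantification.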

[7] = system: TMM; experiment: Co-IP with TMM-GFP; assay type: binding, Arabidopsis; conditions: N. benthamiana microsomal fraction; 1 μM peptide; anti-GFP IP
[8] = biological target: ER ectodomain fused to GFP (ERΔK-GFP) (Arabidopsis); experiment: co-IP

| Molecule | binding to ERΔK-GFP (words) [1] | binding to ERΔK-GFP (words) ([1]; listed as EPF2) | time after which MPK3/MPK6 phosphorylation declined [2] | time to phosphorylation of MPK3 and MPK6 [2] | binding to TMM (words) [3] | binding to TMM (words) ([3]; listed as EPF2) | binding to control GFP [4] | bioactivity, HPLC peaks of independent batch used for QCM [5] | IC50 [6] | replacement of MEPF2 for ER-binding ([6]; 1 μM bioactive MEPF2-MYC-HIS, increasing Stomagen 0-23.4 μM, IP and immunoblot) | association with TMM by Co-IP [7] | IC50 [8] |
| --- | --- | --- | --- | --- | --- | --- | --- | --- | --- | --- | --- | --- |
| TGSSLPDCSYACGACSPCKRVMISFECSVAESCSVIYRCTCRGRYYHVPSRA (disulfide 8-39, 12-18, 15-41, 27-33) [MEPF2] | saturable binding to the ER ectodomain fused to GFP (ERΔK-GFP) with similar dissociation constants at a nanomolar range | bind to ER and TMM with a similar affinity | 2 h | 10 min | bound to TMM with high affinity | bind to ER and TMM with a similar affinity | No significant binding |  |  |  |  |  |
| IGSTAPTCTYNECRGCRYKCRAEQVPVEGNDPINSAYHYRCVCHR (disulfide 8-41, 13-20, 16-43) [Stomagen] | saturable binding to the ER ectodomain fused to GFP (ERΔK-GFP) with similar dissociation constants at a nanomolar range; also recorded: bind to ER and TMM with a similar affinity |  |  |  | bound to TMM with high affinity; also recorded: bind to ER and TMM with a similar affinity |  | No significant binding | bioactive | 454 nM | replaced MEPF2 for ER-binding | associates with all ER-family RKs and TMM |  |
| IGSTAPTCTYNECRGCRYKCRAEQVPVEGNDPINSAYHYRCVCHR [Stomagen/EPF-LIKE9 peptide (bioactive Stomagen)] |  |  |  |  |  |  |  |  |  |  |  | 454 nM |
